Reference: ChEMBL document CHEMBL1138051, “Photodynamic therapy agent with a built-in apoptosis sensor for evaluating its own therapeutic outcome in situ” (2006)

Legend:
Type in all cases: functional
HepG2 [1] = experiment: Viability of human HepG2 cells in presence of 7.5 J/cm2 light at 5 uM relative to control by MTT assay; settings: HepG2, light or radiation study, read-out: Survival
How it was run: (§1)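 HepG2 cells were plated 50000/well, grown overnight, then loaded 20 h with drug in DMEM/0.8% BSA. After rinsing into complete DMEM they were irradiated with a 670 nm laser at 20 mW/cm2 fluence rate. They were then incubated 24 h at 37 °C, given MTT 0.5 mg/mL for 2 h, solubilised in acidified 2-propanol, and A570 was read. Viability is versus untreated cells (100%), 3 wells/condition, 3-8 experiments, mean ± standard error.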

HepG2 [2] = experiment: Viability of human HepG2 cells in presence of 7.5 J/cm2 light at 15 uM relative to control by MTT assay; settings: HepG2, light or radiation study, read-out: Survival; how it was run: as §1
HepG2 [3] = experiment: Viability of human HepG2 cells at 5 uM relative to control by MTT assay; settings: read-out: Survival
How it was run: (§2)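 HepG2 cells seeded 50000/well in complete DMEM and grown overnight at 37 °C. They were then exposed for 20 h to drug in DMEM with 0.8% BSA and rinsed. Cells were kept in dark with no illumination, then incubated 24 h at 37 °C. MTT 0.5 mg/mL was given for 2 h and solubilised in 70% 2-propanol/0.1 M HCl, with A570 read. Viability is relative to untreated cells (100%), 3 wells/condition, 3-8 experiments, mean ± standard error.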

HepG2 [4] = experiment: Viability of human HepG2 cells at 1 uM relative to control by MTT assay; settings: read-out: Survival; how it was run: as §2
HepG2 [5] = experiment: Viability of human HepG2 cells in presence of 1 J/cm2 light at 1 uM relative to control by MTT assay; settings: HepG2, light or radiation study, read-out: Survival; how it was run: as §1
HepG2 [6] = experiment: Viability of human HepG2 cells in presence of 5 J/cm2 light at 30 uM relative to control by MTT assay; settings: HepG2, light or radiation study, read-out: Survival; how it was run: as §1
HepG2 [7] = experiment: Viability of human HepG2 cells at 30 uM relative to control by MTT assay; settings: read-out: Survival; how it was run: as §2
HepG2 [8] = experiment: Viability of human HepG2 cells in presence of 7.5 J/cm2 light at 1 uM relative to control by MTT assay; settings: HepG2, light or radiation study, read-out: Survival; how it was run: as §1
HepG2 [9] = experiment: Viability of human HepG2 cells in presence of 1 J/cm2 light at 30 uM relative to control by MTT assay; settings: HepG2, light or radiation study, read-out: Survival; how it was run: as §1
HepG2 [10] = experiment: Viability of human HepG2 cells in presence of 5 J/cm2 light at 5 uM relative to control by MTT assay; settings: HepG2, light or radiation study, read-out: Survival; how it was run: as §1
HepG2 [11] = experiment: Viability of human HepG2 cells in presence of 7.5 J/cm2 light at 30 uM relative to control by MTT assay; settings: HepG2, light or radiation study, read-out: Survival; how it was run: as §1
HepG2 [12] = experiment: Viability of human HepG2 cells in presence of 1 J/cm2 light at 5 uM relative to control by MTT assay; settings: HepG2, light or radiation study, read-out: Survival; how it was run: as §1
HepG2 [13] = experiment: Viability of human HepG2 cells in presence of 5 J/cm2 light at 15 uM relative to control by MTT assay; settings: HepG2, light or radiation study, read-out: Survival; how it was run: as §1
HepG2 [14] = experiment: Viability of human HepG2 cells in presence of 1 J/cm2 light at 15 uM relative to control by MTT assay; settings: HepG2, light or radiation study, read-out: Survival; how it was run: as §1
HepG2 [15] = experiment: Viability of human HepG2 cells in presence of 5 J/cm2 light at 1 uM relative to control by MTT assay; settings: HepG2, light or radiation study, read-out: Survival; how it was run: as §1
HepG2 [16] = experiment: Viability of human HepG2 cells at 15 uM relative to control by MTT assay; settings: read-out: Survival; how it was run: as §2

With C=Cc1c(C)c2cc3[nH]c(c4c5nc(cc6nc(cc1[nH]2)C(C)=C6CC)C(C)=C5C(=O)C4)[C@@](C)(CCC(=O)NCC(=O)N[C@@H](CC(=O)O)C(=O)N[C@@H](CCC(=O)O)C(=O)N[C@H](C(=O)N[C@@H](CC(=O)O)C(=O)NCC(=O)N[C@@H](CO)C(=O)NCC(=O)N[C@@H](CCCCNC(=O)CCCN(C)c1ccc(/N=N/c2ccc4nc5ccc(N(CC)CC)cc5[n+](-c5ccccc5)c4c2)cc1)C(=O)O)C(C)C)C3(C)C as the compound, how does the viability at 5 µM (HepG2 [1]) read?
Its viability at 5 µM is 4%.

And the viability at 15 µM (HepG2 [2])?
Its viability at 15 µM is 5%.

What about the viability at 5 µM (HepG2 [3]) of the same compound?
Its viability at 5 µM is 105%.

What about the viability at 1 µM (HepG2 [4]) of the same compound?
Its viability at 1 µM is 106%.

What about the viability at 1 µM (HepG2 [5]) of the same compound?
Its viability at 1 µM is 90%.

What about the viability at 30 µM (HepG2 [6]) of the same compound?
Its viability at 30 µM is 7%.

What about the viability at 30 µM (HepG2 [7]) of the same compound?
The viability at 30 µM was 117%.

What about the viability at 1 µM (HepG2 [8]) of the same compound?
The viability at 1 µM was 6%.

What about the viability at 30 µM (HepG2 [9]) of the same compound?
Its viability at 30 µM is 41%.

And the viability at 5 µM (HepG2 [10])?
The viability at 5 µM was 20%.

What about the viability at 30 µM (HepG2 [11]) of the same compound?
Its viability at 30 µM is 4%.

What about the viability at 5 µM (HepG2 [12]) of the same compound?
Its viability at 5 µM is 86%.

And the viability at 15 µM (HepG2 [13])?
The viability at 15 µM was 11%.

What about the viability at 15 µM (HepG2 [14]) of the same compound?
Its viability at 15 µM is 56%.

And the viability at 1 µM (HepG2 [15])?
Its viability at 1 µM is 58%.

And the viability at 15 µM (HepG2 [16])?
The viability at 15 µM was 108%.
